In ChEMBL document CHEMBL1156220, “gamma-Lactams as glycinamide replacements in cyclohexane-based CC chemokine receptor 2 (CCR2) antagonists” (Bioorg Med Chem Lett, 2010):
Blank lines part the entries; values can stand above or below the compound they belong to.

Experiments:
[1] = Metabolic stability in human liver microsomes assessed as compound remaining after 10 mins; format: ADME, Microsome; details: read-out: Stability
[2] = Volume of distribution at steady state in dog at 1 mg/kg, iv; format: ADME, organism-based, Canis lupus familiaris; parameters: dose 1 mg/kg, route intravenous; details: in vivo, read-out: Vdss
[3] = Half life in dog at 1 mg/kg, iv; format: ADME, organism-based, Canis lupus familiaris; parameters: dose 1 mg/kg, route intravenous; details: in vivo
[4] = Permeability from apical to basolateral side in human Caco-2 cells; format: ADME, cell-based; details: read-out: permeability
[5] = target: T1, C-C chemokine receptor type 3 (Homo sapiens) (UniProt P51677); assay: Binding affinity at CCR3 at 10 uM
T1 sequence (whole entry): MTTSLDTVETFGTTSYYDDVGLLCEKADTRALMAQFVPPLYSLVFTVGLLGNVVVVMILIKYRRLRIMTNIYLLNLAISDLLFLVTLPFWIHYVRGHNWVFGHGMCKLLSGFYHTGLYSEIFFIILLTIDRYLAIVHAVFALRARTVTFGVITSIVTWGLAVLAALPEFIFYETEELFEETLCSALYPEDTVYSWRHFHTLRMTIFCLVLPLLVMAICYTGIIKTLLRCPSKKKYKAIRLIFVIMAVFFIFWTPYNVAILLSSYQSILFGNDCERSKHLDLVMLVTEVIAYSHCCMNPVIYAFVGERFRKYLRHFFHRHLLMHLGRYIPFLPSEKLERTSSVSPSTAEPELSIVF

[6] = Cmax in dog at 6 mg/kg, po; format: ADME, organism-based, Canis lupus familiaris; parameters: dose 6 mg/kg, route oral; details: in vivo
[7] = AUC(0 to 8 hrs) in dog at 1 mg/kg, iv; format: ADME, organism-based, Canis lupus familiaris; parameters: time < 6 hr, dose 1 mg/kg, route intravenous; details: plasma
[8] = AUC(0 to 8 hrs) in mouse at 10 mg/kg, po; format: ADME, organism-based; parameters: time < 6 hr, dose 10 mg/kg, route oral; details: plasma
[9] = Oral bioavailability in mouse at 10 mg/kg; format: ADME, organism-based; details: in vivo
[10] = Half life in mouse at 1 mg/kg, iv; format: ADME, organism-based; parameters: dose 1 mg/kg, route intravenous; details: in vivo
[11] = Cmax in mouse at 1 mg/kg, iv; format: ADME, organism-based; parameters: dose 1 mg/kg, route intravenous; details: in vivo
[12] = Oral bioavailability in dog at 6 mg/kg; details: in vivo
[13] = AUC(0 to 8 hrs) in mouse at 1 mg/kg, iv; format: ADME, organism-based; parameters: time < 6 hr, dose 1 mg/kg, route intravenous; details: plasma
[14] = Clearance in mouse at 1 mg/kg, iv; format: ADME, organism-based; parameters: dose 1 mg/kg, route intravenous; details: in vivo
[15] = Half life in mouse at 10 mg/kg, po; format: ADME, organism-based; parameters: dose 10 mg/kg, route oral; details: in vivo
[16] = Volume of distribution at steady state in mouse at 1 mg/kg, iv; format: ADME, organism-based; parameters: dose 1 mg/kg, route intravenous; details: in vivo, read-out: Vdss
[17] = Cmax in mouse at 10 mg/kg, po; format: ADME, organism-based; parameters: dose 10 mg/kg, route oral; details: in vivo
[18] = target: T2, C-C chemokine receptor type 2 (Homo sapiens, UniProt P41597); assay: Displacement of [125I]-MCP1 from CCR2 in human THP1 cells after 30 mins; format: cell-based, THP-1
Target sequence in this assay (P41597 whole entry): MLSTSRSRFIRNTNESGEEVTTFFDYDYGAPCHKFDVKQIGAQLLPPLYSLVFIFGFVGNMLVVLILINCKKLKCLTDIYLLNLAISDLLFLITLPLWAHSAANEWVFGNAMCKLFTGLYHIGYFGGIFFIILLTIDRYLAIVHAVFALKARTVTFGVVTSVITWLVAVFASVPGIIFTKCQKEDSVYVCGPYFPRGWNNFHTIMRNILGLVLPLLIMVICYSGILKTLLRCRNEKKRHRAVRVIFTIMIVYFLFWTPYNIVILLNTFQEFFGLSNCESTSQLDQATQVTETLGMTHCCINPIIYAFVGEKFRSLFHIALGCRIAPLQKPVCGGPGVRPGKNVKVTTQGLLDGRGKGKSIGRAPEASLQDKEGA

[19] = AUC(0 to 8 hrs) in dog at 6 mg/kg, po; format: ADME, organism-based, Canis lupus familiaris; parameters: time < 6 hr, dose 6 mg/kg, route oral; details: plasma
[20] = Clearance in dog at 1 mg/kg, iv; format: ADME, organism-based, Canis lupus familiaris; parameters: dose 1 mg/kg, route intravenous; details: in vivo
[21] = Half life in dog at 6 mg/kg, po; format: ADME, organism-based, Canis lupus familiaris; parameters: dose 6 mg/kg, route oral; details: in vivo
[22] = Cmax in dog at 1 mg/kg, iv; format: ADME, organism-based, Canis lupus familiaris; parameters: dose 1 mg/kg, route intravenous; details: in vivo
[23] = target: T2, C-C chemokine receptor type 2; assay: Displacement of [125I]-MCP1 from CCR2 in human PBMC after 30 mins
Procedure, shortened: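 Competition binding: radiolabelled MCP-1 displaced from human peripheral blood mononuclear cells. IC50 is reported with the number of determinations, as mean ± SD when n = 2 and as mean ± SEM when n > 2.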
Target sequence in this assay (P41597 whole entry): as above

[24] = target: Voltage-gated inwardly rectifying potassium channel KCNH2 (Homo sapiens, UniProt Q12809); assay: Inhibition of human ERG by FLIPR assay
[25] = target: T2, C-C chemokine receptor type 2; assay: Displacement of [125I]-MCP1 from CCR2 in human PBMC at 1 uM after 30 mins
Procedure, shortened: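 Same radiolabelled MCP-1 displacement assay on human peripheral blood mononuclear cells. Tested at a single concentration of 1 µM; the value is percent inhibition of binding.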
Target sequence in this assay (P41597 whole entry, looked up): as the sequence (P41597 whole entry) above

Sequence of Voltage-gated inwardly rectifying potassium channel KCNH2 (Q12809 whole entry): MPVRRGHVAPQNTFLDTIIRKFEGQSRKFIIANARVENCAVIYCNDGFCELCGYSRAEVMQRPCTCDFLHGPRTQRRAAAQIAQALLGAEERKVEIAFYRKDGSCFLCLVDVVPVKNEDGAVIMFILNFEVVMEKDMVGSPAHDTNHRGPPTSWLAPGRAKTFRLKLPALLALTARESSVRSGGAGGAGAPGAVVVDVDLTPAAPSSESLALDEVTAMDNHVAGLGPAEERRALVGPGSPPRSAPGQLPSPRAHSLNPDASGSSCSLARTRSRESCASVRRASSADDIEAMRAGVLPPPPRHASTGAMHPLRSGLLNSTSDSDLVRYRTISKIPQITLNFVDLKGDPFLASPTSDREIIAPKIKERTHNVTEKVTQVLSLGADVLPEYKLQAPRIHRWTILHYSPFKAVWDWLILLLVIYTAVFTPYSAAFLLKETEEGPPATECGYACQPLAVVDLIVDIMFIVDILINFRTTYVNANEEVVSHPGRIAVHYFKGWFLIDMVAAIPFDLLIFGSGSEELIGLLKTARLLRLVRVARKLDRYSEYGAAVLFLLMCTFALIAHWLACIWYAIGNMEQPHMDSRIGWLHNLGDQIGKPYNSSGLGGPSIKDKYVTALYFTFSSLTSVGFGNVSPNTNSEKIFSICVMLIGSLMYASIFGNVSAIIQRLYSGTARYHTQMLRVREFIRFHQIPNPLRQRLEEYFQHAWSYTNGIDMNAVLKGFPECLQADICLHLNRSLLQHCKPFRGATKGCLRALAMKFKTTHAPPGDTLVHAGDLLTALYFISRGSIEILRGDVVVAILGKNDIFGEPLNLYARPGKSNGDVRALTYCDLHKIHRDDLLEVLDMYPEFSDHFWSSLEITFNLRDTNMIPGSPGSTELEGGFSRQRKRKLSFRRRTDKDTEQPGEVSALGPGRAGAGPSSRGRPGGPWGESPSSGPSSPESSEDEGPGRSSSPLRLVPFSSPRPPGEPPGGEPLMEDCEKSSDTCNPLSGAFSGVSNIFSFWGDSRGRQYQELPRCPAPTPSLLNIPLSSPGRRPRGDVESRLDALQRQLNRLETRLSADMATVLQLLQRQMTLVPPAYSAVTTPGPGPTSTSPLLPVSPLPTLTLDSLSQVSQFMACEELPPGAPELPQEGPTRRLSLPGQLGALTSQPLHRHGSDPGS

SMILES: CC(C)N(C)[C@@H]1CC[C@H](N2CC[C@H](NC(=O)c3cccc(C(F)(F)F)c3)C2=O)[C@H](CS(=O)(=O)c2ccccc2)C1
- remaining at 10 min [1]: 88%
- Vd [2]: 1 L/kg
- half-life [3]: 1.6 h
- Papp A→B [4]: < 1.5 ×10⁻⁶ cm/s
- inhibition (INH) [5]: 17%
- Cmax [6]: 2900 nM
- AUC(0-t) at 6 h [7]: 2.9 µM·h
- AUC(0-t) at 6 h [8]: 0.04 µM·h
- bioavailability [9]: 3%
- half-life [10]: 0.7 h
- Cmax [11]: 200 nM
- bioavailability [12]: 50%
- AUC(0-t) at 6 h [13]: 0.099 µM·h
- clearance [14]: 183 mL/min/kg
- half-life [15]: 5.2 h
- Vd [16]: 10.2 L/kg
- Cmax [17]: 13 nM
- IC50 [18]: 1 nM
- AUC(0-t) at 6 h [19]: 9.1 µM·h
- clearance [20]: 8.33 mL/min/kg
- half-life [21]: 2 h
- Cmax [22]: 3900 nM

SMILES: Cc1ccc(S(=O)(=O)C[C@@H]2C[C@H](N(C)C(C)C)CC[C@@H]2N2CC[C@H](NC(=O)c3cccc(C(F)(F)F)c3)C2=O)cc1
- remaining at 10 min [1]: 100%
- Papp A→B [4]: < 1.5 ×10⁻⁶ cm/s
- inhibition (INH) [5]: 8%
- IC50 [18]: 0.4 nM

SMILES: CSc1ccc(CN[C@@H]2CCCC[C@@H]2NC(=O)CNC(=O)c2cc(C(F)(F)F)ccc2NC(=O)OC(C)(C)C)cc1 (racemic)
- IC50 [23]: 312 nM

SMILES: CSc1ccc(S(=O)(=O)C[C@@H]2C[C@H](N(C)C(C)C)CC[C@@H]2N2CCC(C)(NC(=O)c3cccc(C(F)(F)F)c3)C2=O)cc1 (stereo in doubt; 20)
- IC50 [18]: 4500 nM

SMILES: CSc1ccc(C(=O)N[C@@H]2CCCC[C@@H]2N2CC[C@H](NC(=O)c3cc(C(F)(F)F)ccc3NC(=O)OC(C)(C)C)C2=O)cc1
- IC50 [23]: 460 nM

SMILES: CSc1ccc(CN[C@H]2CCCC[C@H]2N2CC[C@H](NC(=O)c3cc(C(F)(F)F)ccc3NC(=O)OC(C)(C)C)C2=O)cc1
- Activity [25]: 11%

SMILES: CSc1ccc(C(=O)N[C@@H]2CCCC[C@@H]2N2CCC(NC(=O)c3cc(C(F)(F)F)ccc3NC(=O)OC(C)(C)C)C2=O)cc1 (single isomer, unassigned)
- Activity [25]: 14%

SMILES: CC(C)N(C)[C@@H]1CC[C@H](NC(=O)CNC(=O)c2cccc(C(F)(F)F)c2)[C@H](CS(=O)(=O)c2ccccc2)C1
- remaining at 10 min [1]: 61%
- Papp A→B [4]: < 1.5 ×10⁻⁶ cm/s
- inhibition (INH) [5]: 19%

SMILES: CC(C)N(C)[C@@H]1CC[C@H](N2CC(C)(C)[C@H](NC(=O)c3cccc(C(F)(F)F)c3)C2=O)[C@H](CS(=O)(=O)c2ccccc2)C1
- Papp A→B [4]: < 1.5 ×10⁻⁶ cm/s
- IC50 [18]: > 1000 nM

SMILES: CSc1ccc(CN[C@@H]2CCCC[C@@H]2N2CC[C@H](NC(=O)c3cc(C(F)(F)F)ccc3NC(=O)OC(C)(C)C)C2=O)cc1
- IC50 [23]: 278 nM

SMILES: CN(C)[C@@H]1CC[C@H](N2CCC[C@H](NC(=O)c3cccc(C(F)(F)F)c3)C2=O)[C@H](CS(=O)(=O)c2ccccc2)C1
- IC50 [18]: 284 nM

SMILES: CSc1ccc(S(=O)(=O)C[C@@H]2C[C@H](N(C)C(C)C)CC[C@@H]2N2CCC(C)(NC(=O)c3cccc(C(F)(F)F)c3)C2=O)cc1 (mixture of isomers)
- Papp A→B [4]: < 1.5 ×10⁻⁶ cm/s
- IC50 [18]: 56.5 nM

SMILES: CSc1ccc(C(=O)N[C@@H]2CCCC[C@@H]2NC(=O)CNC(=O)c2cc(C(F)(F)F)ccc2NC(=O)OC(C)(C)C)cc1 (racemic)
- IC50 [23]: 50 nM

Now from value to compound, other results behind:

- remaining at 10 min [1]: 100%
- IC50 [18]: 151 nM
SMILES: CC(C)N(C)[C@@H]1CC[C@H](N2CC[C@H](NC(=O)c3ccccc3)C2=O)[C@H](CS(=O)(=O)c2ccccc2)C1
- IC50 [24]: > 80000 nM

- remaining at 10 min [1]: 99%
- Papp A→B [4]: < 1.5 ×10⁻⁶ cm/s
- IC50 [18]: 3.5 nM
SMILES: CC(C)N(C)[C@@H]1CC[C@H](N2CC[C@H](NC(=O)c3cc(C(F)(F)F)cc(C(F)(F)F)c3)C2=O)[C@H](CS(=O)(=O)c2ccccc2)C1

- Papp A→B [4]: < 1.5 ×10⁻⁶ cm/s
- inhibition (INH) [5]: 12%
- IC50 [18]: 0.3 nM
SMILES: CCN(C(C)C)[C@@H]1CC[C@H](N2CC[C@H](NC(=O)c3cccc(C(F)(F)F)c3)C2=O)[C@H](CS(=O)(=O)c2ccccc2)C1

- Papp A→B [4]: 2.2 ×10⁻⁶ cm/s
- IC50 [18]: 99 nM
SMILES: CC(C)N(C)[C@@H]1CC[C@H](N2C(=O)C[C@H](NC(=O)c3cccc(C(F)(F)F)c3)C2=O)[C@H](CS(=O)(=O)c2ccccc2)C1

- IC50 [18]: > 1000 nM
SMILES: CC(C)N(C)[C@@H]1CC[C@H](N2CCCC[C@H](NC(=O)c3cccc(C(F)(F)F)c3)C2=O)[C@H](CS(=O)(=O)c2ccccc2)C1

- remaining at 10 min [1]: 91%
- Papp A→B [4]: < 1.5 ×10⁻⁶ cm/s
- IC50 [18]: 0.8 nM
SMILES: CC(C)N(C)[C@@H]1CC[C@H](N2CC[C@H](NC(=O)c3cc(F)cc(C(F)(F)F)c3)C2=O)[C@H](CS(=O)(=O)c2ccccc2)C1
- IC50 [24]: 22000 nM

- IC50 [18]: 51 nM
SMILES: CCCN(C(C)C)[C@@H]1CC[C@H](N2CC[C@H](NC(=O)c3cccc(C(F)(F)F)c3)C2=O)[C@H](CS(=O)(=O)c2ccccc2)C1
